Columns and labels:
[1] = tested on: MCF7; experiment: Cytotoxicity against human MCF7 cells incubated for 72 hrs by MTT assay; assay type: functional, cell-based; settings: MCF7, 72 h
Method in brief: (§1)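 Cells were kept in DMEM (MDA-MB-435, MCF7, LNCaP) or RPMI (HT29, HCT116) with 10% heat-inactivated FBS and 2 mM L-glutamine, subconfluent and in exponential growth. They were seeded, allowed to adhere overnight, then exposed continuously to compound (10 mM DMSO stock) for 72 h. MTT was added to 0.3 mg/mL final for 3–4 h at 37 °C, formazan was dissolved in DMSO, and absorbance was read at 570 nm. Runs were in triplicate; IC50 came from log concentration versus percent cell kill.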

[2] = tested on: HCT-116; experiment: Cytotoxicity against p53 expressing human HCT116 cells incubated for 72 hrs by MTT assay; assay type: functional, cell-based; settings: HCT-116, 72 h; method in brief: as §1
[3] = tested on: HCT-116; experiment: Cytotoxicity against p53 deficient human HCT116 cells incubated for 72 hrs by MTT assay; assay type: functional, cell-based; settings: HCT-116, 72 h; method in brief: as §1
[4] = tested on: MDA-MB-435; experiment: Cytotoxicity against human MDA-MB-435 cells incubated for 72 hrs by MTT assay; assay type: functional, cell-based; settings: MDA-MB-435, 72 h; method in brief: as §1
[5] = target: T1, Human immunodeficiency virus type 1 integrase (Human immunodeficiency virus 1, UniProt Q7ZJM1); experiment: Inhibition of HIV1 integrase strand transfer activity using [32P]-labeled linear oligonucleotide substrate
T1 sequence (Q7ZJM1 whole entry): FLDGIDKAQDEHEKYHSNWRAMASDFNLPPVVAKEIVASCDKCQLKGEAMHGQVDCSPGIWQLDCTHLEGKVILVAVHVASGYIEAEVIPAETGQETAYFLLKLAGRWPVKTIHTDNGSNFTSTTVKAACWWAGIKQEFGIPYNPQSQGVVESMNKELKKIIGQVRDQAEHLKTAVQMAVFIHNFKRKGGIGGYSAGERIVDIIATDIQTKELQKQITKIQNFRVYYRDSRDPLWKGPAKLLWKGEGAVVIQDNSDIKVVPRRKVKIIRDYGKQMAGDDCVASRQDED

[6] = target: T1, Human immunodeficiency virus type 1 integrase; experiment: Inhibition of HIV1 integrase 3'-processing activity using [32P]-labeled linear oligonucleotide substrate
[7] = tested on: HEY; experiment: Cytotoxicity against human HEY cells incubated for 72 hrs by MTT assay; assay type: functional, cell-based
[8] = target: Receptor tyrosine-protein kinase erbB-2 (Homo sapiens) (UniProt P04626); experiment: Inhibition of ErbB2 at 10 uM incubated for 60 mins using poly(Glu,Tyr)4:1 substrate and 10 uM ATP by ELISA
Chain of Receptor tyrosine-protein kinase erbB-2 (Homo sapiens) (P04626 whole entry): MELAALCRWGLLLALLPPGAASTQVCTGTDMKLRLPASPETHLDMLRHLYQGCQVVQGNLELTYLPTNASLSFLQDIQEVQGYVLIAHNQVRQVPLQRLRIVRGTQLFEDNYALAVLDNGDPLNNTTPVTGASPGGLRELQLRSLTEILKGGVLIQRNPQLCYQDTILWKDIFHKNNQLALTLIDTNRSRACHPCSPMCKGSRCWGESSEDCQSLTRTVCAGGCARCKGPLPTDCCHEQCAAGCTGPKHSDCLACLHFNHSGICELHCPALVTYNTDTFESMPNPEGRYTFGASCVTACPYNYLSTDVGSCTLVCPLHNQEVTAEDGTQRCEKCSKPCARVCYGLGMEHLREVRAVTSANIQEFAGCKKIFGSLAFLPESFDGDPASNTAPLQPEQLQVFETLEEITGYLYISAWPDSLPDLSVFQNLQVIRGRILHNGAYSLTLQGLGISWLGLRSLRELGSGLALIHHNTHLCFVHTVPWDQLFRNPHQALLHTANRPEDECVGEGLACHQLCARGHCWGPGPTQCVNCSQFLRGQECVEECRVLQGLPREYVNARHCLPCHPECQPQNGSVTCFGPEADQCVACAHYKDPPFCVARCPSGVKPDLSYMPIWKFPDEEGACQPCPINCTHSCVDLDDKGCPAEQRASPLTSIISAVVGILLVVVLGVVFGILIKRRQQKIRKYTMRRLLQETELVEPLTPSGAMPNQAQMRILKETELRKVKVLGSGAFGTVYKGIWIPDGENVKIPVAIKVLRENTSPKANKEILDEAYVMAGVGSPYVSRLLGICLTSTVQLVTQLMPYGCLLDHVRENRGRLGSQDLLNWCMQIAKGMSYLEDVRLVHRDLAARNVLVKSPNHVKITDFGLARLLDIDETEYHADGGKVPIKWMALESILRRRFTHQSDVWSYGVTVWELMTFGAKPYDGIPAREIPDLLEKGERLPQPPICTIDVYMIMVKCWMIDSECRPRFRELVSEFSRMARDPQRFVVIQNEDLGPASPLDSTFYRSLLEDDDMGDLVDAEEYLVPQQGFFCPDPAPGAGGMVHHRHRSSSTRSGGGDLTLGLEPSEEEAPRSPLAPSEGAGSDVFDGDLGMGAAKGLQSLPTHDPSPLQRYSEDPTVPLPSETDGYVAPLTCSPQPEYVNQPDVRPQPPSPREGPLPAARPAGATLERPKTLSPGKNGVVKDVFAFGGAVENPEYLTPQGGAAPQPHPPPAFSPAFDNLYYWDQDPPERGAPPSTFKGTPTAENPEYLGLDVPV
Method in brief: (§2)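 ELISA with Poly(Glu,Tyr)4:1 (20 μg/mL) precoated as substrate and 10 μM ATP, in 50 mM HEPES pH 7.4, 20 mM MgCl2, 0.1 mM MnCl2, 0.2 mM Na3VO4, 1 mM DTT. Compound was tested at 10 μM, in duplicate. Kinase reaction ran 60 min at 37 °C. Phosphotyrosine was detected with PY99 and HRP anti-mouse IgG, developed with o-phenylenediamine/H2O2, stopped with H2SO4 and read at 492 nm. Inhibition = [1 − A492 treated/A492 control] × 100%. References: lapatinib (ErbB2) and PP2 (Src), each at 10 μM.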

[9] = tested on: SK-BR-3; experiment: Cytotoxicity against human SKBR3 cells incubated for 72 hrs by MTT assay; assay type: functional, cell-based; settings: SK-BR-3, 72 h
[10] = tested on: LNCaP; experiment: Cytotoxicity against human LNCAP cells incubated for 72 hrs by MTT assay; assay type: functional, cell-based; method in brief: as §1
[11] = tested on: HT-29; experiment: Cytotoxicity against human HT-29 cells incubated for 72 hrs by MTT assay; assay type: functional, cell-based; settings: HT-29, 72 h; method in brief: as §1
[12] = target: Proto-oncogene tyrosine-protein kinase Src (Homo sapiens) (UniProt P12931); experiment: Inhibition of SRC at 10 uM incubated for 60 mins using poly(Glu,Tyr)4:1 substrate and 10 uM ATP by ELISA; method in brief: as §2
Chain of Proto-oncogene tyrosine-protein kinase Src (Homo sapiens) (P12931 2-536 limits assumed): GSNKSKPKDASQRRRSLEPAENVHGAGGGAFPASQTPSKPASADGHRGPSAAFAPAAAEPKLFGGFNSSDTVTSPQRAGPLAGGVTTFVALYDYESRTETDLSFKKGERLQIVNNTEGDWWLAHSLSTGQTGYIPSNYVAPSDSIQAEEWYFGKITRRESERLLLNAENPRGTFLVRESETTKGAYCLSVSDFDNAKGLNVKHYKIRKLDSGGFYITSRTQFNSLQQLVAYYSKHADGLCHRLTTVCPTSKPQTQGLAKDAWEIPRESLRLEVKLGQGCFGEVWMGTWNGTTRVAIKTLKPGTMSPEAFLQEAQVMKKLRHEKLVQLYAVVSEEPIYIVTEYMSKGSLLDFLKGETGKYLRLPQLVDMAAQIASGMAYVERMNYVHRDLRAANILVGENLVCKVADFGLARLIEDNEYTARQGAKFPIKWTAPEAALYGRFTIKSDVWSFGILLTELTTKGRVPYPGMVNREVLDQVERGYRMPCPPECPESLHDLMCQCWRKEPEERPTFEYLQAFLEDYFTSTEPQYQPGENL

[13] = Therapeutic index, ratio of CC50 for human C8166 cells to EC50 for HIV1 3B; assay type: cell-based; settings: read-out: Ratio CC50/EC50
Method in brief: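 Therapeutic index was calculated as the C8166 MTT CC50 divided by the HIV-1 IIIB syncytium-reduction EC50.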

[14] = Toxicity against human C8166 cells incubated for 72 hrs by MTT assay; assay type: cell-based
Method in brief: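 C8166 cells were seeded with serial compound dilutions in triplicate and incubated at 37 °C, 5% CO2 for 72 h. MTT (5 mg/mL in PBS) was added for 4 h, and formazan was dissolved in 50% DMF-20% SDS. Absorbance was read at 595/630 nm. CC50 was taken from the dose-response curve.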

[15] = tested on: Human immunodeficiency virus 1; experiment: Antiviral activity against HIV1 3B infected in human C8166 cells assessed as reduction in virus-induced cytopathogenicity measured after 3 days by syncytium reduction assay; assay type: functional, organism-based; settings: Human immunodeficiency virus 1, 3B, C8166, 72 h
Method in brief: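 C8166 cells (4 × 10⁵ mL⁻¹), grown in RPMI-1640 with 10% heat-inactivated FCS and kept in log phase, infected with HIV-1 IIIB at MOI 0.06 in the presence of serial compound dilutions. AZT served as positive control. After 3 days, syncytia were counted by inverted microscope. EC50 was derived from percent inhibition of syncytium number relative to infected control.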

| Compound | IC50 [1] [µM] | IC50 [2] [µM] | IC50 [3] [µM] | IC50 [4] [µM] | IC50 [5] [µM] | IC50 [6] [µM] | IC50 [7] [µM] | IC50 [9] [µM] | also measured |
| --- | --- | --- | --- | --- | --- | --- | --- | --- | --- |
| NCCNc1c(C(=O)NCc2ccc(F)cc2)nc(Br)c2cccnc12 | 6 | > 20 | > 20 | 12 | > 100 | > 100 |  |  |  |
| CN(C)c1ccc(CNC(=O)c2nc(Br)c3cccnc3c2N[C@H]2CC[C@H](N)CC2)cc1 | 5 |  |  | 4 |  |  | 5.3 |  |  |
| N[C@H]1CC[C@H](Nc2c(C(=O)NCc3ccccc3)nc(Br)c3cccnc23)CC1 |  | 7 |  | 7 |  |  | 8 | 8 | inhibition [8]: 0% |
| C[C@H](NC(=O)c1nc(Br)c2cccnc2c1N[C@H]1CC[C@H](N)CC1)c1ccc(F)cc1 |  | > 10 |  | > 10 |  |  | > 10 | 9 |  |
| N[C@H]1CC[C@H](Nc2c(C(=O)NCc3cccs3)nc(Br)c3cccnc23)CC1 | 7.3 |  |  | 4.1 |  |  | 11 |  |  |
| C[C@H](Nc1c(C(=O)NCc2ccc(F)cc2)nc(Br)c2cccnc12)c1ccccc1 |  | > 20 | > 20 | > 20 | > 111 | > 111 |  |  |  |
| Nc1cccc(Nc2c(C(=O)NCc3ccc(F)cc3)nc(Br)c3cccnc23)c1 | 8 | > 10 | > 10 | 8 |  |  |  | > 10 | IC50 [10]: 8 µM; IC50 [11]: > 10 µM |
| CC(C)(C)n1nc(-c2ccc(Cl)cc2)c2c(N)ncnc21 |  |  |  |  |  |  |  |  | inhibition [12]: 94% |
| N[C@H]1CC[C@H](Nc2c(C(=O)NCc3ccc(F)cc3)nc(N3CCCCC3)c3cccnc23)CC1 | 5 | 8 | 8.5 | 5 |  |  |  | > 10 |  |
| Cc1ccc(S(=O)(=O)Oc2c(C(=O)NCc3ccc(F)cc3)nc(Br)c3cccnc23)cc1 |  | > 20 | > 20 | > 20 | 31 | > 111 |  |  | selectivity ratio [13]: 6.2; CC50 at 72 h [14]: 31 µM; EC50 [15]: 5020 nM |
| N[C@H]1CC[C@H](Nc2c(C(=O)NCc3ccc4c(c3)OCO4)nc(Br)c3cccnc23)CC1 |  | 7 |  | 7 |  |  | 4 | 6 | inhibition [8]: 0% |
| N[C@H]1CC[C@H](Nc2c(C(=O)NCc3ccc(F)cc3)nc(N3CCCCS3(=O)=O)c3cccnc23)CC1 | 13 | > 10 | > 10 | 5 |  |  |  | 8.5 | IC50 [10]: 8 µM; IC50 [11]: > 10 µM |
| O=C(NCc1ccc(F)cc1)c1nc(Br)c2cccnc2c1NCc1ccccc1 |  | > 20 | > 20 | > 20 | > 100 | > 100 |  |  |  |
| C[C@@H](CO)Nc1nc(C(=O)NCc2ccc(F)cc2)c(O)c2ncccc12 |  |  |  | > 20 | 0.3 | 7.8 |  |  | selectivity ratio [13]: 4650; CC50 at 72 h [14]: 107 µM; EC50 [15]: 23 nM |
| CNc1c(C(=O)NCc2ccc(F)cc2)nc(Br)c2cccnc12 |  | > 20 | > 20 | > 20 | > 100 | > 100 |  |  |  |
| C[C@H](CO)Nc1nc(C(=O)NCc2ccc(F)cc2)c(O)c2ncccc12 |  |  |  | > 20 | 0.2 | 6.9 |  |  | selectivity ratio [13]: 1330; CC50 at 72 h [14]: 69 µM; EC50 [15]: 52 nM |
| N[C@H]1CC[C@H](Nc2c(C(=O)NCc3cccc(C(F)(F)F)c3)nc(Br)c3cccnc23)CC1 | 15 |  |  | 4.2 |  |  | 12 |  |  |
| N[C@H]1CC[C@H](Nc2c(C(=O)NC3CCCCC3)nc(Br)c3cccnc23)CC1 | 5.2 | > 10 |  | > 10 |  |  | 5.2 | 4.2 |  |

| Compound | IC50 [1] [µM] | IC50 [2] [µM] | IC50 [3] [µM] | IC50 [4] [µM] | IC50 [5] [µM] | IC50 [6] [µM] | IC50 [7] [µM] | IC50 [9] [µM] | also measured |
| --- | --- | --- | --- | --- | --- | --- | --- | --- | --- |
| N[C@H]1CC[C@H](Nc2c(C(=O)NCc3ccc(Oc4ccccc4)cc3)nc(Br)c3cccnc23)CC1 | 7.9 |  |  | 4 |  |  | 9 |  |  |
| N[C@H]1CC[C@H](Nc2c(C(=O)NCc3ccco3)nc(Br)c3cccnc23)CC1 |  | > 10 |  | > 10 |  |  | > 10 | 10 |  |
| O=C(NCCCNc1c(C(=O)NCc2ccc(F)cc2)nc(Br)c2cccnc12)c1ccccc1 | 2 | > 10 | > 10 | > 20 |  |  |  | 1 | IC50 [10]: > 10 µM; IC50 [11]: > 10 µM |
| N[C@H]1CC[C@H](Nc2c(C(=O)NCc3ccccn3)nc(Br)c3cccnc23)CC1 | 15 |  |  | 4 |  |  | > 20 |  |  |
| N[C@H]1CC[C@H](Nc2c(C(=O)Nc3ccccc3)nc(Br)c3cccnc23)CC1 |  | 2 |  | 1 |  |  | 1 | 2 | inhibition [8]: 0% |
| O=C(NCc1ccc(F)cc1)c1nc(NCCO)c2cccnc2c1O |  |  |  | > 20 | 0.3 | 9.5 |  |  | selectivity ratio [13]: 3140; CC50 at 72 h [14]: 91 µM; EC50 [15]: 29 nM |
| COc1cccc(CNC(=O)c2nc(Br)c3cccnc3c2N[C@H]2CC[C@H](N)CC2)c1 |  | 6 |  | 7 |  |  | 7 | 6 | inhibition [8]: 0% |
| CNCCCNc1c(C(=O)NCc2ccc(F)cc2)nc(Br)c2cccnc12 | > 10 | 9 | > 10 | 11 |  |  |  | 1 | IC50 [10]: 8 µM; IC50 [11]: > 10 µM |
| N[C@H]1CC[C@H](Nc2c(C(=O)NCCc3ccccc3)nc(Br)c3cccnc23)CC1 |  | 8.8 |  | 8 |  |  | 6 | 7 | inhibition [8]: 0% |
| CC(C)(C)OC(=O)N1CCC(Nc2c(C(=O)NCc3ccc(F)cc3)nc(Br)c3cccnc23)CC1 | > 10 | > 10 | 9 | 20 |  |  |  | 1 | IC50 [10]: > 10 µM; IC50 [11]: > 10 µM |
| CC(C)(C)OC(=O)N1CCN(c2c(C(=O)NCc3ccc(F)cc3)nc(Br)c3cccnc23)CC1 | > 10 | > 10 | > 10 | 10 |  |  |  | 3 | IC50 [10]: > 10 µM; IC50 [11]: > 10 µM |
| O=C(NCc1ccc(F)cc1)c1nc(Br)c2cccnc2c1NCc1ccc(F)cc1 |  | > 20 | > 20 | > 20 | > 100 | > 100 |  |  |  |
| CS(=O)(=O)CCNCc1ccc(-c2ccc3ncnc(Nc4ccc(OCc5cccc(F)c5)c(Cl)c4)c3c2)o1 |  |  |  |  |  |  |  |  | inhibition [8]: 92% |
| COC(=O)c1nc(Br)c2cccnc2c1N[C@H]1CC[C@H](N)CC1 | > 20 |  |  | > 20 |  |  | > 20 |  |  |
| COC(=O)CNc1c(C(=O)NCc2ccc(F)cc2)nc(Br)c2cccnc12 | > 10 | > 10 | > 10 | 10 |  |  |  | 1 | IC50 [10]: 5 µM; IC50 [11]: > 10 µM |
| O=C(NCc1ccc(F)cc1)c1nc(Br)c2cccnc2c1NCCCNc1c(C(=O)NCc2ccc(F)cc2)nc(Br)c2cccnc12 |  | > 20 | > 20 | > 20 | > 100 | > 100 |  |  |  |
| N[C@H]1CC[C@H](NC(=O)c2nc(Br)c3cccnc3c2NCc2ccc(F)cc2)CC1 |  | 6.4 |  | 6.6 |  |  | 7.1 | 2.8 | inhibition [12]: 0%; inhibition [8]: 3% |
| C[C@@H](Nc1c(C(=O)NCc2ccc(F)cc2)nc(Br)c2cccnc12)c1ccccc1 |  | > 20 | > 20 | > 20 | > 111 | > 111 |  |  |  |

— ChEMBL document CHEMBL2176962, “Repositioning HIV-1 integrase inhibitors for cancer therapeutics: 1,6-naphthyridine-7-carboxamide as a promising scaffold with drug-like properties” (J Med Chem, 2012)
